18 compounds from ChEMBL document CHEMBL4138155, “Design, synthesis and biochemical evaluation of novel multi-target inhibitors as potential anti-Parkinson agents” (Eur J Med Chem, 2018) can be followed below.

The target in assay [1] is T1, Amine oxidase [flavin-containing] A (Homo sapiens, UniProt P21397).
T1 sequence (P21397 whole entry): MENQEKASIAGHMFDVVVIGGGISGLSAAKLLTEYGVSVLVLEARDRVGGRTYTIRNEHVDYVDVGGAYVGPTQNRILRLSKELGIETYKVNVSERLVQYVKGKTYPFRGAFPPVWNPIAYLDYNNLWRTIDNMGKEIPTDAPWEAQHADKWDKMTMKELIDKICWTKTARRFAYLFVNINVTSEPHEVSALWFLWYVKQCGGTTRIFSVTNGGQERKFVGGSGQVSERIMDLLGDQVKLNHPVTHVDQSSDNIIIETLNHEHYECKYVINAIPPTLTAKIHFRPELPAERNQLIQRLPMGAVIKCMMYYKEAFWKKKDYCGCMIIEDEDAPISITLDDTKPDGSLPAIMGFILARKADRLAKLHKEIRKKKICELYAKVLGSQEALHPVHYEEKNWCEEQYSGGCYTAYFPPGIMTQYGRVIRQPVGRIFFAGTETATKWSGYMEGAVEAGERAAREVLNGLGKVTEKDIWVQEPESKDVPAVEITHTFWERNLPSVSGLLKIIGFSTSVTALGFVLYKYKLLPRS
Nature of the assay: Inhibition of recombinant human MAO-A using kynuramine as substrate after 20 mins by fluorescence assay.

Assay [2] deals with T2, Amine oxidase [flavin-containing] B (Homo sapiens, UniProt P27338).
T2 sequence (P27338 whole entry): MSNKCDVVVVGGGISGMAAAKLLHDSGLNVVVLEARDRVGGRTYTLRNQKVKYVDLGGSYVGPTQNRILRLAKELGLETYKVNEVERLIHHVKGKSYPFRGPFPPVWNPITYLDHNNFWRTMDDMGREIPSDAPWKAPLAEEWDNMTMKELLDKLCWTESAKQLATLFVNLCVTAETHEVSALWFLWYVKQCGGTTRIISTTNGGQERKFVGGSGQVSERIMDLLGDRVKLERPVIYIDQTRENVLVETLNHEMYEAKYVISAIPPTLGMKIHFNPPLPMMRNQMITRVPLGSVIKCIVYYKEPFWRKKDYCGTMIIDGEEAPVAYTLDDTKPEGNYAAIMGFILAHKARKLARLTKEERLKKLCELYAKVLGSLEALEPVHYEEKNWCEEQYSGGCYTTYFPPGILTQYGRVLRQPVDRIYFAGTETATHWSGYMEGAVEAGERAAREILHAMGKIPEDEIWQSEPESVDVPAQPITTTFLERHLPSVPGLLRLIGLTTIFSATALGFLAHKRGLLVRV

For assay [3], the target named is Cholinesterase (Equus caballus) (UniProt P81908). Nature of the assay: Inhibition of horse serum BuChE at 3 uM using butyrylthiocholine iodide as substrate preincubated for 15 mins followed by substrate addition measured after 10 mins by spectrophotometry based-Ellman's method. Background: In Ellman's method for cholinesterases, released thiocholine reacts with DTNB.
Cholinesterase (Equus caballus), sequence (P81908 whole entry): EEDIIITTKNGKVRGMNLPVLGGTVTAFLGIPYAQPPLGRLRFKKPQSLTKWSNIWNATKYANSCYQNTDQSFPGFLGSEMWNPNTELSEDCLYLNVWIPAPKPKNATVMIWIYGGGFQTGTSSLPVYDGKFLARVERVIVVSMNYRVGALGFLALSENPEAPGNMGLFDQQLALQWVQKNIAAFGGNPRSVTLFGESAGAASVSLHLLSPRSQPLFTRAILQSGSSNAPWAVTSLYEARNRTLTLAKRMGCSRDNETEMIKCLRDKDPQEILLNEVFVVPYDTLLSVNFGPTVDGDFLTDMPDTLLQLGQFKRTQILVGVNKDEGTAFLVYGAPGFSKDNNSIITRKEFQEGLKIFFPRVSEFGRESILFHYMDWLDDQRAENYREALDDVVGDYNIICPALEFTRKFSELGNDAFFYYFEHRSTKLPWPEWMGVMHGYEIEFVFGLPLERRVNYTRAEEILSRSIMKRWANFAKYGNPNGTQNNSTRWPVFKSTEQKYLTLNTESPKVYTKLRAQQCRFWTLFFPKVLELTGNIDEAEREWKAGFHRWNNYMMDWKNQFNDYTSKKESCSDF

The nature of assay [4]: Antioxidant activity assessed as total antioxidant capacity after 90 mins by phosphomolybdenum method. Format: functional. The procedure, abridged: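 Sample combined with reagent of 0.6 M sulphuric acid, 28 mM sodium phosphate and 4 mM ammonium molybdate; heated 90 min at 95 °C, absorbance at 695 nm. EC50 = concentration giving absorbance 0.5; trolox as reference.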
Assay [5] can be described thus: Antioxidant activity assessed as ferric ion reducing activity using Fe3+-TPTZ after 30 mins by FRAP assay. Format: functional. The procedure, abridged:
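FRAP reagent: acetate buffer (0.3 M, pH 3.6), TPTZ (10 mM) in 40 mM HCl and FeCl3 (20 mM), 10:1:1 v/v/v. Sample added, 30 min at room temperature, absorbance at 593 nm. Expressed as EC50.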

Assay [6] is described as follows: Antioxidant activity assessed as cupric ion reducing activity after 30 mins by CUPRAC assay. It counts as functional. The procedure, abridged:
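Sample mixed with CuCl2 (10 mM), neocuproine (7.5 mM) and NH4Ac buffer (1 M, pH 7.0) stock reagents; blank lacks CuCl2. Absorbance at 450 nm after 30 min at room temperature, blank subtracted. Expressed as EC50.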

Assay [7] can be described thus: Antioxidant activity assessed as DPPH radical scavenging activity after 30 mins. It counts as functional. The method in brief: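 Sample added to 0.004% DPPH in methanol, kept 30 min in the dark at room temperature, absorbance read at 517 nm. IC50 taken as the concentration scavenging 50% of DPPH radicals; trolox as reference.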
The nature of assay [8]: Antioxidant activity assessed as ABTS radical scavenging activity measured after 12 to 16 hrs. It counts as functional. The method in brief:
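ABTS radical cation generated from 7 mM ABTS with 2.45 mM potassium persulphate, 12-16 h dark at room temperature, then diluted with methanol to A734 0.700 ± 0.02. Sample mixed with ABTS solution, 30 min at room temperature, absorbance read at 734 nm. IC50 = concentration scavenging 50% of radicals; trolox reference.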

Broadly, the IC50 is the concentration that gives 50% inhibition. Broadly, the inhibition is the drop in the measured response relative to a control, in per cent. A higher inhibition goes with strong suppression. One may read the EC50 as the concentration that produces a half-maximal response. On to `O=[N+]([O-])c1cccc(-c2csc(NN=C3CCCCC3)n2)c1`, for which the IC50 was 2.56 µM in assay [1], 0.047 µM in assay [2], 1200 µM in assay [7] and 1100 µM in assay [8]. This compound also registered an inhibition in assay [3] of 8.41%. Further, the EC50 in assay [4] amounted to 1430 µM; in assay [5], 330 µM; in assay [6], 320 µM.

With `O=[N+]([O-])c1cccc(-c2csc(NN=C3CCCCCCC3)n2)c1`, the IC50 in assay [1] turned out to be 1.82 µM; in assay [2], 0.01 µM; in assay [7], 1280 µM; in assay [8], 1090 µM. In assay [3], this compound showed an inhibition of 7.64%. Besides, the EC50 in assay [4] stood at 1220 µM; in assay [5], 390 µM; in assay [6] it was 440 µM.

Consider `C/C(=N/Nc1nc(-c2cccc([N+](=O)[O-])c2)cs1)C1CCCCC1`, for which the IC50 in assay [1] was determined as 29.1 µM; in assay [2] it was 0.0072 µM; in assay [7], 1350 µM; in assay [8] it was 1050 µM. Besides, the inhibition in assay [3] is 6.22%. Besides, the results for the EC50 in assay [4], in assay [5] and in assay [6] were 1190 µM, 670 µM and 610 µM, respectively.

In the case of `CCCCCC/C(C)=N\Nc1nc(-c2cccc([N+](=O)[O-])c2)cs1`, the IC50 turned out to be 10.9 µM in assay [1], 0.626 µM in assay [2], 1150 µM in assay [7] and 1110 µM in assay [8]. The compound also showed an inhibition in assay [3] of 9.54%. The EC50 in assay [4] is 1240 µM; in assay [5] it was 390 µM; in assay [6], 530 µM.

As to `CCCC/C(C)=N\Nc1nc(-c2cccc([N+](=O)[O-])c2)cs1`, the IC50 turned out to be 6.33 µM in assay [1], 0.118 µM in assay [2], 1180 µM in assay [7] and 1060 µM in assay [8]. The compound further registered an inhibition in assay [3] of 11.3%. For the same compound, the EC50 in assay [4] stood at 1460 µM; in assay [5] it was 370 µM; in assay [6] it was 520 µM.

Consider `O=[N+]([O-])c1cccc(-c2csc(NN=C3CCCCCC3)n2)c1`, for which the IC50 is 1.59 µM in assay [1], 0.0086 µM in assay [2], 1220 µM in assay [7] and 1070 µM in assay [8]. In assay [3], this compound registered an inhibition of 7.11%. In addition, the figures for the EC50 in assay [4], in assay [5] and in assay [6] were 1230 µM, 420 µM and 410 µM, respectively.

On to `CC(C)=NNc1nc(-c2cccc([N+](=O)[O-])c2)cs1`, for which the IC50 in assay [1] is 1.07 µM; in assay [2], 0.716 µM; in assay [7] it was 1160 µM; in assay [8], 1070 µM. Also, the inhibition in assay [3] stood at 12.8%. Besides, the EC50 is 1750 µM in assay [4], 340 µM in assay [5] and 510 µM in assay [6].

`C/C(CC(C)C)=N/Nc1nc(-c2cccc([N+](=O)[O-])c2)cs1`: the IC50 stood at 4.41 µM in assay [1], 0.012 µM in assay [2], 1350 µM in assay [7] and 1050 µM in assay [8]. The same compound gave an inhibition in assay [3] of 8.98%. For the same compound, the values for the EC50 in assay [4], in assay [5] and in assay [6] were 1130 µM, 420 µM and 570 µM, respectively.

In the case of `Cc1c(C)c2c(c(C)c1O)CCC(C)(C(=O)O)O2` (centres undefined) [TROLOX], the EC50 in assay [4] is 1130 µM; in assay [5], 160 µM; in assay [6], 240 µM. Moreover, the IC50 in assay [7] stood at 400 µM; in assay [8], 660 µM.

For `CCC/C(CC)=N\Nc1nc(-c2cccc([N+](=O)[O-])c2)cs1`, the IC50 stood at 4.86 µM in assay [1], 0.189 µM in assay [2], 1230 µM in assay [7] and 1040 µM in assay [8]. Besides, the inhibition in assay [3] came to 11%. The figures for the EC50 in assay [4], in assay [5] and in assay [6] were 1250 µM, 390 µM and 530 µM, respectively.

In assay [3], `COc1ccc2c3c1O[C@H]1C[C@@H](O)C=C[C@@]31CCN(C)C2` had an inhibition of 13.6%.

Regarding `CCC(CC)=NNc1nc(-c2cccc([N+](=O)[O-])c2)cs1`, the IC50 stood at 24.3 µM in assay [1], 0.053 µM in assay [2], 1130 µM in assay [7] and 1040 µM in assay [8]. Besides, the inhibition in assay [3] was determined as 7.45%. For the same compound, the values for the EC50 in assay [4], in assay [5] and in assay [6] were 1100 µM, 340 µM and 460 µM, respectively.

As to `CC/C(C)=N\Nc1nc(-c2cccc([N+](=O)[O-])c2)cs1`, the IC50 stood at 20.5 µM in assay [1], 0.351 µM in assay [2], 1180 µM in assay [7] and 1040 µM in assay [8]. For the same compound, in assay [3], the inhibition came to 12.1%. In addition, the EC50 turned out to be 1650 µM in assay [4], 420 µM in assay [5] and 580 µM in assay [6].

Take `CCC/C(C)=N\Nc1nc(-c2cccc([N+](=O)[O-])c2)cs1`: the IC50 turned out to be 38 µM in assay [1], 0.055 µM in assay [2], 1200 µM in assay [7] and 1040 µM in assay [8]. The compound also gave an inhibition in assay [3] of 5.16%. The concentration giving a half-maximal response (EC50) in assay [4] was 1200 µM; in assay [5] it was 450 µM; in assay [6], 550 µM.

On to `O=[N+]([O-])c1cccc(-c2csc(NN=C3CCCC3)n2)c1`, for which the IC50 was 3.46 µM in assay [1], 0.095 µM in assay [2], 1180 µM in assay [7] and 1100 µM in assay [8]. The compound also came in with an inhibition in assay [3] of 12.4%. For the same compound, the EC50 in assay [4] amounted to 1340 µM; in assay [5], 400 µM; in assay [6], 510 µM.

As for `CCCC/C(CC)=N\Nc1nc(-c2cccc([N+](=O)[O-])c2)cs1`, the IC50 was 6.03 µM in assay [1], 0.182 µM in assay [2], 1260 µM in assay [7] and 1040 µM in assay [8]. Moreover, the inhibition in assay [3] was found to be 10%. Moreover, the EC50 in assay [4] stood at 1560 µM; in assay [5], 410 µM; in assay [6] it was 550 µM.

Take `C=CCC/C(C)=N\Nc1nc(-c2cccc([N+](=O)[O-])c2)cs1`: the IC50 in assay [1] was 3.99 µM; in assay [2] it was 0.101 µM; in assay [7], 1210 µM; in assay [8], 1040 µM. The same compound yielded an inhibition in assay [3] of 6.35%. For the same compound, the EC50 in assay [4] amounted to 1150 µM; in assay [5], 330 µM; in assay [6], 460 µM.

As to `CC1CCC(=NNc2nc(-c3cccc([N+](=O)[O-])c3)cs2)CC1` (centres undefined), the IC50 amounted to 4.25 µM in assay [1], 0.237 µM in assay [2], 1180 µM in assay [7] and 1090 µM in assay [8]. In assay [3], this compound returned an inhibition of 4.87%. For the same compound, the figures for the EC50 in assay [4], in assay [5] and in assay [6] were 1130 µM, 390 µM and 390 µM, respectively.
